Data taken from ChEMBL document CHEMBL1154322, “Optimization of the antitumor efficacy of a synthetic mitochondrial toxin by increasing the residence time in the cytosol” (J Med Chem, 2009).
Calls of active or inactive are those of the source. The rule behind the calls is not given here.

Columns and labels:
[1] = Drug accumulation in BAEC in presence of MRP1/2 inhibitor Reversan by inductively coupled plasma spectrometry relative to untreated control; assay type: ADME, Bos taurus; details: cattle
In short: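 BAE cells incubated 2 h with 50 μM arsenical with or without 5 μM Reversan; cellular arsenic by inductively coupled plasma spectrometry, expressed as % increase in accumulation; triplicates, two experiments.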

[2] = system: BXPC-3; test: Antiproliferative activity against human BxPC3 cells after 72 hrs by MTT assay; assay type: functional, cell-based; details: BXPC-3, 72 h
In short: (§1)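 Cells seeded in 96-well plates, attached overnight at 37 °C, 5% CO2, then cultured 72 h in medium with 10% fetal calf serum plus compound. Viability by MTT, formazan dissolved in DMSO, absorbance 550 nm; expressed as % of untreated control; IC50 = concentration inhibiting proliferation by 50%.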

[3] = system: MCF7; test: Antiproliferative activity against human MCF7 cells after 72 hrs by MTT assay; assay type: functional, cell-based; details: MCF7, 72 h; in short: as §1
[4] = system: PANC-1; test: Antiproliferative activity against human PANC1 cells after 72 hrs by MTT assay; assay type: functional, cell-based; details: PANC-1, 72 h; in short: as §1
[5] = system: HCT-116; test: Antiproliferative activity against human HCT116 cells after 72 hrs by MTT assay; assay type: functional, cell-based; details: HCT-116, 72 h; in short: as §1
[6] = system: Lewis lung carcinoma cell line; test: Antiproliferative activity against mouse LLC cells after 72 hrs by MTT assay; assay type: functional, cell-based; in short: as §1
[7] = system: HT-1080; test: Antiproliferative activity against human HT1080 cells after 72 hrs by MTT assay; assay type: functional, cell-based; details: HT-1080, 72 h; in short: as §1
[8] = system: K562; test: Antiproliferative activity against human K562 cells after 72 hrs by MTT assay; assay type: functional, cell-based; details: K562, 72 h; in short: as §1
[9] = Antiproliferative activity against MDCK2 cells after 72 hrs by MTT assay; assay type: functional, cell-based; details: Canis lupus familiaris, MDCK-II; in short: as §1
[10] = Antiproliferative activity against mouse bEND.3 cells after 72 hrs by MTT assay; assay type: functional, cell-based; details: BEND3, 72 h; in short: as §1
[11] = Antiproliferative activity against HMEC1 cells after 72 hrs by MTT assay; assay type: functional, cell-based; details: Homo sapiens, HMEC-1, 72 h; in short: as §1
[12] = (§2) Antiproliferative activity against BAEC after 72 hrs by MTT assay; assay type: functional, Bos taurus; in short: as §1
[13] = system: HEK293; test: Resistance index, ratio of IC50 for mouse MEF3.8 cells overexpressing MRP6 to IC50 for wild type […]; assay type: functional
[14] = system: HEK293; test: Resistance index, ratio of IC50 for HEK293 cells overexpressing MRP5 to IC50 for wild type HEK293 cells; assay type: functional, Homo sapiens
In short: (§3)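 Transfected MDCKII (MRP1-3), HEK293 (MRP4, MRP5) or MEF3.8 (MRP6, MDR1, BCRP) lines grown in DMEM with 10% calf serum; IC50 for proliferation arrest of each transfectant divided by IC50 of non-transfected parental cells.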

[15] = Resistance index, ratio of IC50 for MDCK2 cells overexpressing MRP3 to IC50 for wild type MDCK2 cells; assay type: functional, Canis lupus familiaris; in short: as §3
[16] = Resistance index, ratio of IC50 for MDCK2 cells overexpressing MRP2 to IC50 for wild type MDCK2 cells; assay type: functional, Canis lupus familiaris; in short: as §3
[17] = Resistance index, ratio of IC50 for MDCK2 cells overexpressing MRP1 to IC50 for wild type MDCK2 cells; assay type: functional, Canis lupus familiaris; in short: as §3
[18] = Drug accumulation in BAEC assessed as accumulation rate up to 4 hrs by inductively coupled plasma spectrometry relative to 4-(N-(S-Glutathionylacetyl)amino)phenylarsonous acid; assay type: ADME, Bos taurus; details: cattle
In short: (§4)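 BAE cells seeded in 6-well plates, attached overnight, fresh medium, then 50 μM arsenical for up to 4 h; cytosolic arsenic by inductively coupled plasma spectrometry; accumulation rate (pmol As per 10^6 cells per min) from linear least-squares fit; triplicates.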

[19] = Drug accumulation in BAEC assessed as accumulation rate up to 4 hrs by inductively coupled plasma spectrometry relative to 4-(N-(S-cysteinylacetyl)amino)phenylarsonous acid; assay type: ADME, Bos taurus; details: cattle; in short: as §4
[20] = Drug accumulation in BAEC assessed as accumulation rate up to 4 hrs by inductively coupled plasma spectrometry relative to 4-(N-(S-cysteinylglycylacetyl)amino)phenylarsonous acid; assay type: ADME, Bos taurus; details: cattle; in short: as §4
[21] = system: BXPC-3; test: Antitumor activity against human BxPC3 cells xenografted in BALB/c mouse assessed as tumor doubling time at 0.25 mg/kg/day, sc (Rvb= 9.4 +/- 1.4 days); assay type: functional; details: route subcutaneous
[22] = system: BXPC-3; test: Antitumor activity against human BxPC3 cells xenografted in BALB/c mouse assessed as tumor doubling time at 0.5 mg/kg/day, sc (Rvb= 9.4 +/- 1.4 days); assay type: functional; details: route subcutaneous
[23] = system: Mus musculus; test: Toxicity in human BxPC3 cells xenografted BALB/c mouse at 0.25 mg/kg/day, sc for 28 days; assay type: organism-based, BXPC-3; parameters: route subcutaneous; details: in vivo, 672 h
In short: (§5)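 Female Balb C nude mice bearing s.c. BxPC-3 tumors given compound via 28-day s.c. flank micro-osmotic pumps; animal weight measured every 2 or 3 days and signs of toxicity observed.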

[24] = system: Mus musculus; test: Toxicity in human BxPC3 cells xenografted BALB/c mouse at 0.5 mg/kg/day, sc for 28 days; assay type: organism-based, BXPC-3; parameters: route subcutaneous; details: in vivo, 672 h; in short: as §5
[25] = system: BXPC-3; test: Antiangiogenic activity against human BxPC3 cells xenografted in BALB/c mouse assessed as reduction of tumor blood vessel density at 0.25 mg/kg/day, sc dosed for 18 days; assay type: functional, organism-based
In short: (§6)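 Female 7-9 week Balb C nude mice given 3 × 10^6 BxPC-3 cells s.c. in proximal midline; at ~50 mm3, randomized and given s.c. flank micro-osmotic pumps (vehicle or 0.25 mg/kg/day) for 18 days. Excised tumors formalin-fixed, paraffin sections immunostained for CD31 (microvessels counted in five hot spots) or PCNA (positive cells per 100 tumor cells, three fields); one-way ANOVA.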

[26] = system: BXPC-3; test: Antitumor activity against human BxPC3 cells xenografted in BALB/c mouse assessed as reduction of tumor proliferative index at 0.25 mg/kg/day, sc dosed for 18 days; assay type: functional, organism-based; in short: as §6
[27] = system: BXPC-3; test: Antitumor activity against human BxPC3 cells xenografted in BALB/c mouse assessed as tumor doubling time at 5 mg/kg/day, sc dosed for 18 days; assay type: functional, organism-based
[28] = system: BXPC-3; test: Potency ratio, ratio of antitumor activity of 4-(N-(S-Glutathionylacetyl)amino)phenylarsonous acid to compound antitumor activity against human BxPC3 cells xenografted in BALB/c; assay type: functional
[29] = Potency ratio, ratio of IC50 for 4-(N-(S-Glutathionylacetyl)amino)phenylarsonous acid to compound for BAEC after 48 hrs by propidium iodide staining; assay type: functional, Bos taurus
[30] = Reduction of cell viability in BAEC after 48 hrs by propidium iodide staining; assay type: functional, cell-based; details: Bos taurus
[31] = Antiproliferative activity against BAEC after 72 hrs by MTT assay in presence of 3 uM MRP1/2 inhibitor Reversan and 20 uM gamma-glutamyl cysteine synthase inhibitor buthionine sulfoximine; assay type: functional, cell-based; details: Bos taurus
[32] = Antiproliferative activity against BAEC after 72 hrs by MTT assay in presence of 3 uM MRP1/2 inhibitor Reversan; assay type: functional, cell-based; details: Bos taurus
[33] = Antiproliferative activity against BAEC after 72 hrs by MTT assay in presence of 20 uM gamma-glutamyl cysteine synthase inhibitor buthionine sulfoximine; assay type: functional, cell-based; details: Bos taurus
[34] = system: BAEC; test: as §2; assay type: functional; details: Bos taurus; in short: as §1
[35] = Antiproliferative activity against BAEC after 72 hrs by MTT assay in presence of 100 uM gamma-glutamyl cysteine synthase inhibitor buthionine sulfoximine; assay type: functional, Bos taurus
[36] = system: BAEC; test: Antiproliferative activity against MRP1/2 inhibitor Reversan pretreated BAEC at 0.3 uM after 72 hrs by MTT assay; assay type: functional, cell-based; details: Bos taurus
In short: (§7)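 BAE cells pretreated 30 min with 15 μM MK571 or 2 μM Reversan, then incubated with 0.3 μM compound for 72 h; viability by MTT as % of control; mean ± SD of triplicates.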

[37] = system: BAEC; test: Antiproliferative activity against MRP1/2 inhibitor MK571 pretreated BAEC at 0.3 uM after 72 hrs by MTT assay; assay type: functional; details: Bos taurus; in short: as §7
[38] = system: BAEC; test: Antiproliferative activity against OATP inhibitor DIDS pretreated BAEC at 3 uM after 24 hrs by MTT assay; assay type: functional, cell-based; details: Bos taurus
In short: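 BAE cells untreated or pretreated 30 min with 500 μM DIDS, then 3 μM compound for 24 h; viability by MTT, % of control; triplicates, two experiments.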

[39] = Potency ratio, ratio of IC50 for 4-(N-(S-cysteinylacetyl)amino)phenylarsonous acid to compound for BAEC after 24 hrs by MTT assay; assay type: functional, Bos taurus
[40] = Potency ratio, ratio of IC50 for 4-(N-(S-cysteinylglycylacetyl)amino)phenylarsonous acid to compound for BAEC after 24 hrs by MTT assay; assay type: functional, Bos taurus
[41] = Potency ratio, ratio of IC50 for 4-(N-(S-Glutathionylacetyl)amino)phenylarsonous acid to compound for BAEC after 24 hrs by MTT assay; assay type: functional, Bos taurus
[42] = system: HEK293; test: Resistance index, ratio of IC50 for HEK293 cells overexpressing MRP4 to IC50 for wild type HEK293 cells; assay type: functional, Homo sapiens; in short: as §3
[43] = system: HEK293; test: Resistance index, ratio of IC50 for mouse MEF3.8 cells overexpressing BCRP to IC50 for wild type […]; assay type: functional
[44] = system: HEK293; test: Resistance index, ratio of IC50 for mouse MEF3.8 cells overexpressing MDR1 to IC50 for wild type […]; assay type: functional

For `N[C@H](CSCC(=O)Nc1ccc([As](O)O)cc1)C(=O)O`, the Drug uptake [1] was 114%.

`N[C@@H](CCC(=O)N[C@@H](CSCC(=O)Nc1ccc([As](O)O)cc1)C(=O)NCC(=O)O)C(=O)O` gave an IC50 [2] of 270 µM, an IC50 [3] of 51 µM and an IC50 [4] of 43 µM. The IC50 [5] was 43 µM, the IC50 [6] was 41 µM and the IC50 [7] was 25 µM. It also gave an IC50 [8] of 14 µM, an IC50 [9] of 13 µM and an IC50 [10] of 42 µM. The IC50 [11] was 23 µM and the IC50 ([12]; Bos taurus, BAEC, 72 h) was 10 µM.

For `N[C@H](CSCC(=O)Nc1ccc([As](O)O)cc1)C(=O)NCC(=O)O`, the Drug uptake [1] was 197%.

In the case of `CC(C)(SCC(=O)Nc1ccc([As](O)O)cc1)[C@@H](N)C(=O)O`, the “Ratio IC50” value [13] is reported as 1.3, the “Ratio IC50” value [14] is reported as 0.4 and the “Ratio IC50” value [15] is reported as 0.8. For the same compound, the “Ratio IC50” value [16] was 4.6, the “Ratio IC50” value [17] was 3.7 and the “fold change (FC)” value [18] was 85. For the same compound, the “fold change (FC)” value [19] was 10, the “fold change (FC)” value [20] was 9 and the Activity [21] was 15.6 days. The Activity [22] was 13.8 days, the Activity [23] was “Non-toxic” and the Activity [24] was “Non-toxic”. For the same compound, the Activity [25] was “Active”, the Activity [26] was “Active” and the Activity [27] was “Active”. For the same compound, the “Ratio IC50” value [28] was 20, the IC50 [2] was 21 µM and the IC50 [3] was 9.4 µM. For the same compound, the IC50 [4] was 6.4 µM, the IC50 [5] was 5.9 µM and the IC50 [6] was 5.3 µM. For the same compound, the IC50 [7] was 4.1 µM, the IC50 [8] was 1.8 µM and the IC50 [9] was 2.4 µM. The IC50 [10] was 2.5 µM, the IC50 [11] was 2 µM and the “Ratio IC50” value [29] was 21. The IC50 [30] was 3.5 µM, the IC50 [31] was 0.02 µM and the IC50 [32] was 0.13 µM. The IC50 [33] was 0.07 µM, the Activity [12] was 440 nM and the Activity [34] was “inactive”. The Activity [35] was 16 nM, the Activity [36] was “Active” and the Activity [37] was “Active”. For the same compound, the Activity [38] was “inactive”, the “Ratio IC50” value [39] was 6 and the “Ratio IC50” value [40] was 8. For the same compound, the “Ratio IC50” value [41] was 44, the Drug uptake [1] was 52% and the “Ratio IC50” value [42] was 0.5. For the same compound, the “Ratio IC50” value [43] was 1.1 and the “Ratio IC50” value [44] was 1.2.
